The results in this text go back to ChEMBL document CHEMBL3994573, “Cytotoxic Lanostanoids from Poria cocos” (J Nat Prod, 2016).

Common to all, as to type: functional, cell-based
Experiment [1] deals with MOLT-4. Put plainly: Antiproliferative activity against human MOLT4 cells after 72 hrs by MTT assay. Particulars: MOLT-4, 72 h. In outline: (§1)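 Leukemia cells (ATCC) grown in RPMI-1640 with 10% FCS, 2 mM glutamine, penicillin/streptomycin at 37 °C, 5% CO2. Seeded at 4 × 10^4 per well. Exposed 72 h to 1.25, 2.5, 5, 10 and 20 μg/mL (DMSO under 0.02%). MTT formazan dissolved in DMSO, read as OD570 − OD620. IC50 = concentration giving half the control absorbance. n = 4 wells per experiment, four separate experiments, ± SD.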

Experiment [2] relates to K562. Put plainly: Antiproliferative activity against human K562 cells after 72 hrs by MTT assay. Particulars: K562, 72 h. In outline: as §1
In general terms: Tetrazolium assays rely on reduction of a dye to a coloured formazan, in cell work by metabolically active cells.

In experiment [3] the test system is CCRF-CEM. Put plainly: Antiproliferative activity against human CCRF-CEM cells after 72 hrs by MTT assay. In outline: as §1
The subject of experiment [4] is HL-60. Briefly: Antiproliferative activity against human HL60 cells after 72 hrs by MTT assay. The settings on record: HL-60, 72 h. In outline: as §1

For `C=C(CC[C@@H](C(=O)O)[C@H]1[C@H](O)C[C@@]2(C)C3=CC[C@H]4C(C)(C)C(=O)CC[C@]4(C)C3=CC[C@]12C)C(C)C` [POLYPORENIC ACID B], the half-maximal inhibitory concentration (IC50) (in general, the concentration that gives 50% inhibition) was found to be 27.6 µM in experiment [1], 26.3 µM in experiment [2], 25.5 µM in experiment [3] and 31.8 µM in experiment [4].
For `CC(C)=CCC[C@@H](C(=O)O)[C@H]1[C@H](O)C[C@@]2(C)C3=C(CC[C@]12C)[C@@]1(C)CC[C@H](O)C(C)(C)[C@@H]1CC3` the same measures were over 40 µM, over 40 µM, over 40 µM and over 40 µM.
Turning to `C=C(CC[C@@H](C(=O)O)[C@H]1[C@H](O)C[C@@]2(C)C3=C(CC[C@]12C)[C@@]1(C)CC[C@@H](O)C(C)(C)[C@@H]1CC3=O)C(C)C`, the half-inhibitory concentration (IC50) in experiment [1], in experiment [2], in experiment [3] and in experiment [4] was over 40 µM throughout.
Take `C=C(CC[C@@H](C(=O)O)[C@H]1[C@H](O)C[C@@]2(C)C3=CC=C4C(C)(C)C(=O)CC[C@]4(C)C3=CC[C@]12C)C(C)C`: the IC50 in experiment [1], in experiment [2], in experiment [3] and in experiment [4] was over 40 µM each time.
`C=C(CC[C@@H](C(=O)O)[C@H]1[C@H](O)C[C@@]2(C)C3=CC[C@H]4C(C)(C)[C@@H](O)CC[C@]4(C)C3=CC[C@]12C)C(C)C` [DEHYDROTUMULOSIC ACID]: the IC50 in experiment [1], in experiment [2], in experiment [3] and in experiment [4] was over 40 µM each time.
On to `C=C(CC[C@@H](C(=O)O)[C@H]1[C@H](O)C[C@@]2(C)[C@]34C=C[C@@]5(OO3)C(C)(C)[C@@H](O)CC[C@]5(C)C4=CC[C@]12C)C(C)C`, for which the IC50 in experiment [1], in experiment [2], in experiment [3] and in experiment [4] was over 40 µM throughout.
For `C=C(C)C(=O)CC[C@@H](C(=O)O)[C@H]1[C@H](O)C[C@@]2(C)C3=C(CC[C@]12C)[C@@]1(C)CC[C@H](O)C(C)(C)[C@@H]1CC3`, the IC50 in experiment [1], in experiment [2], in experiment [3] and in experiment [4] was over 40 µM in each case.
Turning to `C=C(CC[C@@H](C(=O)O)[C@H]1[C@H](O)C[C@@]2(C)C3=CC[C@H]4C(C)(C)[C@H](O)CC[C@]4(C)C3=CC[C@]12C)C(C)C`, the IC50 in experiment [1], in experiment [2], in experiment [3] and in experiment [4] was over 40 µM in each case.
As to `COc1cccc2c1C(=O)c1c(O)c3c(c(O)c1C2=O)C[C@@](O)(C(=O)CO)C[C@@H]3O[C@H]1C[C@H](N)[C@H](O)[C@H](C)O1` [DOXORUBICIN], the 50% inhibitory concentration (IC50) amounted to 0.01 µM in experiment [1], 0.5 µM in experiment [2], 0.01 µM in experiment [3] and 0.01 µM in experiment [4].
In the case of `CC(C)C(=O)CC[C@@H](C(=O)O)[C@H]1[C@H](O)C[C@@]2(C)C3=CC[C@H]4C(C)(C)[C@@H](O)CC[C@]4(C)C3=CC[C@]12C`, the IC50 in experiment [1], in experiment [2], in experiment [3] and in experiment [4] was over 40 µM in each case.
Take `C=C(CC[C@@H](C(=O)O)[C@H]1[C@H](O)C[C@@]2(C)[C@]34C=C[C@@]5(OO3)C(C)(C)[C@@H](OC(=O)CO)CC[C@]5(C)C4=CC[C@]12C)C(C)C`: the IC50 in experiment [1], in experiment [2], in experiment [3] and in experiment [4] was over 40 µM each time.
Turning to `C=C(CC[C@@H](C(=O)O)[C@H]1[C@H](O)C[C@@]2(C)C3=CC[C@@H](C(=C)C)[C@](C)(CCC(=O)O)C3=CC[C@]12C)C(C)C` [PORICOIC ACID A], the IC50 in experiment [1], in experiment [2], in experiment [3] and in experiment [4] was over 40 µM throughout.
Turning to `C=C(CC[C@@H](C(=O)O)[C@H]1[C@H](O)C[C@@]2(C)C3=CCC4[C@](C)(CC[C@H](O)[C@]4(C)CO)C3=CC[C@]12C)C(C)C` (stereo partly specified), the half-maximal inhibitory concentration (IC50) in experiment [1], in experiment [2], in experiment [3] and in experiment [4] was over 40 µM each time.
`CC(C)C(=O)CC[C@@H](C(=O)O)[C@H]1[C@H](O)C[C@@]2(C)C3=CC[C@H]4C(C)(C)[C@H](O)CC[C@]4(C)C3=CC[C@]12C`: the IC50 in experiment [1], in experiment [2], in experiment [3] and in experiment [4] was over 40 µM each time.
On to `CC(C)=CCC[C@@H](C(=O)O)[C@H]1CC[C@@]2(C)C3=CC[C@H]4C(C)(C)[C@@H](O)CC[C@]4(C)C3=CC[C@]12C` [DEHYDROTRAMETENOLIC ACID], for which the half-maximal inhibitory concentration (IC50) stood at 16.2 µM in experiment [1], 14.8 µM in experiment [2], 13.1 µM in experiment [3] and 20 µM in experiment [4].
With `C=C(CC[C@@H](C(=O)O)[C@H]1[C@H](O)C[C@@]2(C)C3=C(CC[C@]12C)[C@@]1(C)CC[C@H](O)C(C)(C)[C@@H]1CC3=O)C(C)C`, the IC50 in experiment [1], in experiment [2], in experiment [3] and in experiment [4] was over 40 µM each time.
Regarding `CC(C)=CCC[C@@H](C(=O)O)[C@H]1[C@H](O)C[C@@]2(C)C3=CC[C@H]4C(C)(C)[C@@H](O)CC[C@]4(C)C3=CC[C@]12C`, the IC50 in experiment [1], in experiment [2], in experiment [3] and in experiment [4] was over 40 µM in each case.
`C=C(CC[C@@H](C(=O)O)[C@H]1[C@H](O)C[C@@]2(C)C3=CC[C@H]4C(C)(C)[C@@H](OC(C)=O)CC[C@]4(C)C3=CC[C@]12C)C(C)C`: the IC50 in experiment [1] is 13.8 µM; in experiment [2], 18.6 µM; in experiment [3] it was 2.7 µM; in experiment [4], 7.3 µM.
`C=C(CC[C@@H](C(=O)O)[C@H]1CC[C@@]2(C)C3=CC[C@H]4C(C)(C)[C@@H](O)CC[C@]4(C)C3=CC[C@]12C)C(C)C` [DEHYDROEBURICOIC ACID]: the concentration for half-maximal inhibition (IC50) in experiment [1] was 14.3 µM; in experiment [2] it was 25.6 µM; in experiment [3], 6.3 µM; in experiment [4], 6 µM.
